The text below walks through data of ChEMBL document CHEMBL1145109, “Discovery of 4-benzoyl-1-[(4-methoxy-1H- pyrrolo[2,3-b]pyridin-3-yl)oxoacetyl]-2- (R)-methylpiperazine (BMS-378806): a novel HIV-1 attachment inhibitor that interferes with CD4-gp120 interactions” (J Med Chem, 2003).

Series [1] is described as follows: The maximum plasma concentration of compound after paroral administration of 10 (mg/kg) polyethelene glycol in monkey was determined. It is filed as ADME, organism-based. The arrangement: dose 10 mg/kg, route oral. The note with it: simiiformes, po. The gist of the method:
(§1)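 Given to rat, dog and cynomolgus monkey as a solution in poly(ethylene glycol) 400/ethanol (90:10 v/v), by intravenous and oral (po) dosing. The iv/po dose pairs in mg/kg were 5/5 or 1/5 in rat and 2/10 or 0.67/3.4 in dog and monkey. Plasma sampling gave Fpo (%), oral Cmax (µM), CLtot (mL/min/kg) and Vss (L/kg).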

Series [2] can be described thus: Inhibitory activity of compound against LAI (T) tropic virus that utilizes the CXCR-4 co-receptor was determined. It is filed as functional.
Series [3] can be described thus: The total clearance time in dog was determined. Format: ADME, organism-based, Canis lupus familiaris. The note with it: in vivo, read-out: CLtotal. The gist of the method: as §1
Series [4] can be described thus: Oral bioavailability after paroral administration of 10 (mg/kg) polyethelene glycol in monkey was determined. It is filed as ADME, organism-based. Conditions: primates, in vivo. In outline:
as §1

Series [5] relates to Human immunodeficiency virus 1. The series is described as follows: Inhibitory activity of compound against TLAV (dual) virus that utilizes both CXR4 and CCR5 co-receptor virus was determined. It is filed as functional, organism-based. The note with it: Human immunodeficiency virus 1, TLAV.
Series [6] is described as follows: The total clearance time in rat was determined. It is filed as ADME, organism-based. Conditions: in vivo, read-out: CLtotal. The gist of the method: as §1
Series [7] in a line: The maximum plasma concentration of compound after peroral administration of 5(mg/kg) polyethelene glycol in rat was determined. Conditions: po. It is filed as ADME, organism-based. The arrangement: dose 5 mg/kg, route oral. The gist of the method:
as §1

Series [8] in a line: Oral bioavailability after paroral administration of 10 (mg/kg) polyethelene glycol in dog was determined. It is filed as ADME, organism-based, Canis lupus familiaris. Conditions: in vivo. The gist of the method:
as §1

Series [9] concerns Human immunodeficiency virus 1. In words: Inhibitory activity of compound in MT-2 cells against JRFL (M) Macrophage tropic virus that utilizes the CCR5 was determined. Format: functional, organism-based.
A short description of series [10]: Inhibitory activity of compound against NL4-3 (T) tropic virus that utilizes the CXCR-4 co-receptor was determined. Format: functional, nl4-3 tropic virus.
Series [11] deals with Human immunodeficiency virus 1. In words: Cytotoxicity activity of compound against BAl (M) Macrophage tropic virus that utilizes the CCR5 virus was determined. Format: functional. The note with it: Human immunodeficiency virus 1, CCR5. The gist of the method:
(§2)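 CC50 in µM, measured as cytotoxicity toward the host cells used for the antiviral assays, either MT-2 or PM1 cells.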

The nature of series [12]: The volume of distribution of compound was determined in monkey. It is filed as ADME, organism-based. Conditions: simiiformes, in vivo; read-out: Vss. In outline:
as §1

The nature of series [13]: The total clearance time in monkey was determined. It is filed as ADME, organism-based. The note with it: simiiformes, in vivo; read-out: CLtotal. In outline:
as §1

Series [14] is described as follows: The maximum plasma concentration of compound after paroral administration of 10 (mg/kg) polyethelene glycol in dog was determined. Format: ADME, organism-based, Canis lupus familiaris. Also noted: dose 10 mg/kg, route oral. The note with it: po. The gist of the method: as §1
In series [15] the test system is Human immunodeficiency virus 1. In words: Inhibitory activity of compound against SF-2 (T) tropic virus that utilizes the CXCR-4 co-receptor was determined. It is filed as functional, organism-based, sf-2 tropic virus.
Series [16] in a line: The volume of distribution of compound a was determined in dog. Format: ADME, organism-based, Canis lupus familiaris. The note with it: in vivo, read-out: Vss. The gist of the method: as §1
A short description of series [17]: Oral bioavailability after peroral administration of 5(mg/kg) polyethelene glycol in rat was determined. Format: ADME, organism-based. Conditions: in vivo. In outline:
as §1

Series [18] concerns Human immunodeficiency virus 1. In words: Cytotoxicity activity of compound against TLAV (dual) virus that utilizes both CXR4 and CCR5 co-receptor virus was determined. Format: functional. Conditions: Human immunodeficiency virus 1, TLAV. The gist of the method: as §2
Series [19] can be described thus: Cytotoxicity activity of compound in MT-2 cells against LAI (T) tropic virus that utilizes the CXCR-4 co-receptor virus was determined. Format: functional. The note with it: MT2. The gist of the method:
as §2

Series [20] in a line: The volume of distribution of compound was determined in rat. Format: ADME, organism-based. Conditions: in vivo, read-out: Vss. In outline: as §1
The subject of series [21] is Human immunodeficiency virus 1. In words: Inhibitory activity of compound against BAl (M) Macrophage tropic virus that utilizes the CCR5 co-receptor was determined. It is filed as functional, organism-based. The note with it: Human immunodeficiency virus 1, CCR5.
Series [22] concerns Human immunodeficiency virus 1. The series is described as follows: Cytotoxicity activity of compound in PM1 cells against BAl (M) Macrophage tropic virus that utilizes the CCR5 virus was determined. The note with it: Human immunodeficiency virus 1, PM1. It is filed as functional. In outline:
as §2

In series [23] the test system is Human immunodeficiency virus 1. The series is described as follows: Inhibitory activity of compound against SF-162 (M) Macrophage tropic virus that utilizes the CCR5 was determined. Format: functional, organism-based, sf-162 macrophage tropic virus. Conditions: Human immunodeficiency virus 1, CCR5.
In series [24] the test system is Human immunodeficiency virus 1. In words: Cytotoxicity activity of compound in MT-2 cells against TLAV (dual) virus that utilizes both CXR4 and CCR5 co-receptor virus was determined. Format: functional. The note with it: Human immunodeficiency virus 1, TLAV, MT2. In outline:
as §2

Series [25] is described as follows: The volume of distribution of compound against rat was determined. It is filed as ADME, organism-based. Conditions: in vivo, read-out: Vss. In outline:
as §1

The nature of series [26]: The maximum plasma concentration of compound after paroral administration of 3.4(mg/kg) polyethelene glycol in dog was determined. It is filed as ADME, organism-based, Canis lupus familiaris. Also noted: dose 3.4 mg/kg, route oral. Conditions: po. The gist of the method: as §1
The test system of series [27] is Human immunodeficiency virus 1. In words: Inhibitory activity of compound against JRFL (M) Macrophage tropic virus that utilizes the CCR5 was determined. It is filed as functional, organism-based. Conditions: Human immunodeficiency virus 1, CCR5.
Series [28] is described as follows: Oral bioavailability after paroral administration of 3.4(mg/kg) polyethelene glycol in monkey was determined. Format: ADME, organism-based. The note with it: primates, in vivo. The gist of the method:
(§3)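 Oral dosing as a solution in PEG 400/ethanol (90:10 v/v). Separate iv arms were used for comparison: rat 1 mg/kg iv vs 5 mg/kg po, dog and cynomolgus monkey 0.67 mg/kg iv vs 3.4 mg/kg po. Oral bioavailability (Fpo, %) was derived from plasma exposure after oral relative to intravenous dosing.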

The nature of series [29]: The maximum plasma concentration of compound after paroral administration of 3.4(mg/kg) polyethelene glycol in monkey was determined. It is filed as ADME, organism-based. The arrangement: dose 3.4 mg/kg, route oral. Conditions: simiiformes, po. In outline:
as §1

Series [30] is described as follows: The maximum plasma concentration of compound after paroral administration of 5(mg/kg) polyethelene glycol in rat was determined. Format: ADME, organism-based. Conditions: po. The arrangement: dose 5 mg/kg, route oral. The gist of the method: as §1
A short description of series [31]: Oral bioavailability after paroral administration of 5(mg/kg) polyethelene glycol in rat was determined. Format: ADME, organism-based. Conditions: in vivo. In outline:
as §3

Series [32] can be described thus: Oral bioavailability after paroral administration of 3.4(mg/kg) polyethelene glycol in dog was determined. It is filed as ADME, organism-based, Canis lupus familiaris. Conditions: in vivo. In outline:
as §3

Series [33] in a line: The volume of distribution of compound was determined in dog. It is filed as ADME, organism-based, Canis lupus familiaris. The note with it: in vivo, read-out: Vss. In outline: as §1

By Cmax is commonly meant the peak of the concentration-time curve. Broadly, the EC50 is the concentration at which the effect is half-maximal. What is called bioavailability is the share of a dose that reaches the circulation, judged against a reference dose that is usually intravenous. The term CC50 denotes the concentration at which the toxic effect on the cells reaches its halfway point. On to `O=C(C(=O)N1CCN(C(=O)c2ccccc2)CC1)c1c[nH]c2cccc(F)c12`, for which the Cmax in series [1] came to 34 µM; in [7], 0.15 µM; in series [14], 18 µM. The EC50 is 0.00293 µM in [2]; 0.0136 µM in [5]; 0.00239 µM in [9]; 0.0308 µM in [10]; 0.0624 µM in series [15]; 0.0181 µM in [21]. The clearance in series [3] turned out to be 0.144 L/h/kg; in series [6], 2.88 L/h/kg; in series [13], 0.186 L/h/kg. Moreover, the values for the bioavailability in [4], in series [8] and in series [17] were 100%, 100% and 9.4%, respectively. Moreover, the 50% cytotoxic concentration (CC50) in [11] turned out to be 52.5 µM; in series [18], 146 µM; in [19], 146 µM. For the same compound, the Vd in [12] was 0.24 L/kg; in series [16], 1.8 L/kg; in series [20], 0.99 L/kg.

As to `O=C(C(=O)N1CCN(C(=O)c2ccccc2)CC1)c1c[nH]c2ccccc12`, the CC50 is > 200 µM in series [22], 145 µM in series [24] and 145 µM in series [19]. Besides, the EC50 in series [2] stood at 0.086 µM; in series [5], 0.149 µM; in series [10] it was 5.13 µM; in series [23] it was 0.23 µM; in series [15] it was 1.03 µM; in series [21], 28.7 µM.

In the case of `COc1ccnc2[nH]cc(C(=O)C(=O)N3CCN(C(=O)c4ccccc4)C[C@H]3C)c12`, the Vd in series [25] came to 0.56 L/kg; in series [12] it was 0.39 L/kg; in [33], 0.47 L/kg. Also, the cytotoxic concentration (CC50) in [22], in series [24] and in [19] was > 300 µM in each case. The Cmax in [26] came to 7.4 µM; in [29] it was 0.51 µM; in [30], 0.22 µM. Also, the EC50 stood at 0.00268 µM in series [2]; 0.00085 µM in [5]; 0.00147 µM in [27]; 0.00294 µM in series [10]; 0.00346 µM in [23]; 0.0265 µM in series [15]. In addition, the response in series [21] was half-maximal at 0.0155 µM (EC50). In addition, the clearance in series [3] was determined as 0.312 L/h/kg; in [6], 1.92 L/h/kg; in series [13], 0.6 L/h/kg. Besides, the bioavailability in [28] worked out at 24%; in series [31] it was 19%; in [32], 77%.
